# According to ChEMBL document CHEMBL1147651, “Orally active 1,2,4-trioxanes: synthesis and antimalarial assessment of a new series of 9-functionalized 3-(1-arylvinyl)-1,2,5-trioxaspiro[5.5]undecanes against multi-drug-resistant plasmodium yoelii nigeriensis in mice” (2006):
# Legend:
# Assay type in all cases: functional
# [1] = system: Plasmodium yoelii nigeriensis; assay: Antimalarial activity against multidrug-resistant Plasmodium yoelii nigeriensis in mice (Mus musculus) at 100 mg/kg/day peroral dose after 4 days; settings: route oral
# [2] = system: Plasmodium yoelii nigeriensis; assay: Antimalarial activity against multidrug-resistant Plasmodium yoelii nigeriensis in mice (Mus musculus) at 30 mg/kg/day peroral dose after 4 days; settings: route oral
# [3] = system: Plasmodium yoelii nigeriensis; assay: Antimalarial activity against multidrug-resistant Plasmodium yoelii nigeriensis in mice (Mus musculus) at 24 mg/kg/day peroral dose after 4 days; settings: route oral
# Procedure, shortened: (§1)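 Colony-bred Swiss mice (25 ± 1 g) were given 1 × 10⁶ parasitized RBC on day 0. Groups of five were dosed orally from day 0 to 3 in two divided doses daily, 0.1 mL per dose, in groundnut oil (hemisuccinates in 5% NaHCO₃). Parasitemia was read from thin blood smears on days 4–28. % suppression = [(C − T)/C] × 100 against untreated controls. β-Arteether served as positive control.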
# [4] = system: Plasmodium yoelii nigeriensis; assay: Antimalarial activity against multidrug-resistant Plasmodium yoelii nigeriensis in mice (Mus musculus) at 96 mg/kg/day peroral dose after 4 days; settings: route oral; procedure, shortened: as §1
# [5] = system: Plasmodium yoelii nigeriensis; assay: Antimalarial activity against multidrug-resistant Plasmodium yoelii nigeriensis in mice (Mus musculus) at 48 mg/kg/day peroral dose over 4 days; settings: route oral; procedure, shortened: as §1
# Mus musculus = assay: Survival of mouse at 48 mg/kg/day, po after 28 days
# Procedure, shortened: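 Swiss mice (25 ± 1 g) were infected with 1 × 10⁶ parasitized RBC on day 0. Five mice per dose were treated orally on days 0–3, twice daily, in groundnut oil or 5% NaHCO₃. Parasitemia was followed by thin smears to day 28. Protection is the percentage of treated mice surviving beyond day 28. β-Arteether served as positive control.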
SMILES,Activity [4],other results
OC(c1cc(C(F)(F)F)nc2c(C(F)(F)F)cccc12)C1CCCCN1 (centres undefined) [MEFLOQUINE],,Activity [1]: 100%; Activity [2]: 100%
C=C(c1ccc(Cl)cc1)C1COC2(CCC(=CC(=O)OCC)CC2)OO1 (centres undefined),100%,Activity [3]: 100%; Activity [5]: 100%
C=C(c1ccc(-c2ccccc2)cc1)C1COC2(CCC(O)(CC(=O)OCC)CC2)OO1 (stereo in doubt; 25b),97%,
C=C(c1ccccc1)C1COC2(CCC(=O)CC2)OO1 (centres undefined),7%,
C=C(c1ccccc1)C1COC2(CCC(O)(CC(=O)OCC)CC2)OO1 (stereo in doubt; 24a),87%,
C=C(c1ccc(C)cc1)C1COC2(CCC(=C(C)C(=O)OCC)CC2)OO1 (centres undefined),100%,
C=C(c1ccc(C2CCCCC2)cc1)C1COC2(CCC(=O)CC2)OO1 (centres undefined),100%,
C=C(c1ccc(Cl)cc1)C1COC2(CCC(=C(C)C(=O)OCC)CC2)OO1 (centres undefined),87%,
C=C(c1ccc(-c2ccccc2)cc1)C1COC2(CCC(=O)CC2)OO1 (centres undefined),92%,
C=C(c1ccc(Cl)cc1)C1COC2(CCC(O)CC2)OO1 (centres undefined),74%,
C=C(c1ccccc1)C1COC2(CCC(C)(O)CC2)OO1 (centres undefined),92%,
CCN(CC)CCCC(C)Nc1ccnc2cc(Cl)ccc12 (centres undefined) [CHLOROQUINE],,Activity [1]: 100%; Activity [2]: 100%
C=C(c1ccc(OC)cc1)C1COC2(CCC(=O)CC2)OO1 (centres undefined),32%,
C=C(c1ccc(C)cc1)C1COC2(CCC(OC(=O)CCC(=O)O)CC2)OO1 (centres undefined),97%,
C=C(c1ccc(Cl)cc1)C1COC2(CCC(=O)CC2)OO1 (centres undefined),18%,
C=C(c1ccc(Cl)cc1)C1COC2(CCC(O)(CC(=O)OCC)CC2)OO1 (stereo in doubt; 26b),74%,
C=C(c1ccc(-c2ccccc2)cc1)C1COC2(CCC(=C(C)C(=O)OCC)CC2)OO1 (centres undefined),100%,Activity [5]: 100%
C=C(c1ccc(-c2ccccc2)cc1)C1COC2(CCC(O)CC2)OO1 (centres undefined),91%,
C=C(c1ccc(-c2ccccc2)cc1)C1COC2(CCC(=CC(=O)OCC)CC2)OO1 (centres undefined),100%,Activity [5]: 93%
C=C(c1ccccc1)C1COC2(CCC(O)(c3ccccc3)CC2)OO1 (centres undefined),95%,
C=C(c1ccccc1)C1COC2(CCC(=CC(=O)OCC)CC2)OO1 (centres undefined),100%,Activity [3]: 99%; Activity [5]: 100%

SMILES,Activity [4],other results
C=C(c1ccccc1)C1COC2(CCC(OC(=O)CCC(=O)O)CC2)OO1 (centres undefined),82%,
C=C(c1ccc(C)cc1)C1COC2(CCC(O)CC2)OO1 (centres undefined),37%,
C=C(c1ccc(C2CCCCC2)cc1)C1COC2(CCC(=CC(=O)OCC)CC2)OO1 (centres undefined),100%,Activity (Mus musculus): 40%; Activity [5]: 100%
C=C(c1ccc(Cl)cc1)C1COC2(CCC(O)(CC(=O)OCC)CC2)OO1 (stereo in doubt; 26a),31%,
C=C(c1ccc(C2CCCCC2)cc1)C1COC2(CCC(=C(C)C(=O)OCC)CC2)OO1 (centres undefined),100%,
C=C(c1ccc2ccccc2c1)C1COC2(CCC(=O)CC2)OO1 (centres undefined),15%,
CCCCN(CCCC)CCC(O)c1cc2c(Cl)cc(Cl)cc2c2cc(C(F)(F)F)ccc12 (centres undefined) [HALOFANTRINE],,Activity [1]: 100%; Activity [2]: 100%
C=C(c1ccc(OC)cc1)C1COC2(CCC(=C(C)C(=O)OCC)CC2)OO1 (centres undefined),18%,
C=C(c1ccc(-c2ccccc2)cc1)C1COC2(CCC(O)(CC(=O)OCC)CC2)OO1 (stereo in doubt; 25a),93%,
C=C(c1ccc(OC)cc1)C1COC2(CCC(=CC(=O)OCC)CC2)OO1 (centres undefined),100%,Activity (Mus musculus): 40%; Activity [5]: 100%
C=C(c1ccc2ccccc2c1)C1COC2(CCC(=C(C)C(=O)OCC)CC2)OO1 (centres undefined),97%,
C=C(c1ccccc1)C1COC2(CCC(O)CC2)OO1 (centres undefined),78%,
C=C(c1ccc(C)cc1)C1COC2(CCC(=O)CC2)OO1 (centres undefined),7%,
C=C(c1ccccc1)C1COC2(CCC(O)(CC(=O)OCC)CC2)OO1 (stereo in doubt; 24b),37%,
C=C(c1ccc(Cl)cc1)C1COC2(CCC(OC(=O)CCC(=O)O)CC2)OO1 (centres undefined),39%,
CCO[C@H]1O[C@@H]2O[C@@]3(C)CC[C@H]4[C@H](C)CC[C@@H]([C@H]1C)[C@@]24OO3 [ARTEMOTIL],,Activity [3]: 100%; Activity [5]: 100%
C=C(c1ccccc1)C1COC2(CCC(=C(C)C(=O)OCC)CC2)OO1 (centres undefined),39%,
C=C(c1ccc(-c2ccccc2)cc1)C1COC2(CCC(OC(=O)CCC(=O)O)CC2)OO1 (centres undefined),99%,
C=C(c1ccc(C)cc1)C1COC2(CCC(=CC(=O)OCC)CC2)OO1 (centres undefined),100%,Activity [3]: 100%; Activity [5]: 100%
C=C(c1ccc2ccccc2c1)C1COC2(CCC(=CC(=O)OCC)CC2)OO1 (centres undefined),100%,Activity [3]: 100%; Activity [5]: 100%
